According to ChEMBL document CHEMBL1136324, “The total synthesis of an aurone isolated from Uvaria hamiltonii: aurones and flavones as anticancer agents” (Bioorg Med Chem Lett, 2003):

Columns and labels:
K562 [1] = experiment: Inhibitory activity against K562 human chronic myelogenous leukemia cell line using MTT assay after 5 days incubation of the compound; type: functional, cell-based; settings: K562, 120 h
How it was run: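 K562 cells exposed to drug for 5 days at 37 °C; growth read by MTT assay. IC50 taken as concentration giving 50% inhibition of cell growth.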

Tubulin alpha chain = Tubulin alpha chain (Sus scrofa, UniProt P02550); experiment: Concentration that cause a 50% inhibition in tubulin assembly as measured by an increase in turbidity using microtubule assembly assay
K562 [2] = experiment: Effect on G0-G1 phase of the cell cycle by flow cytometry; type: functional, Homo sapiens
How it was run: (§1)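 Cell-cycle phase distribution measured by flow cytometry in drug-treated cells, compared with untreated control.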

K562 [3] = experiment: Effect on G2/M phase of the cell cycle by flow cytometry; type: functional, Homo sapiens; how it was run: as §1
K562 [4] = experiment: Effect on S phase of the cell cycle by flow cytometry; type: functional, Homo sapiens; how it was run: as §1
Tubulin = Tubulin (Sus scrofa, UniProt P02554+P02550); experiment: Ability to inhibit the binding of [3H]colchicine to porcine tubulin; type: protein assay

Chain of Tubulin alpha chain (P02550 whole entry, looked up): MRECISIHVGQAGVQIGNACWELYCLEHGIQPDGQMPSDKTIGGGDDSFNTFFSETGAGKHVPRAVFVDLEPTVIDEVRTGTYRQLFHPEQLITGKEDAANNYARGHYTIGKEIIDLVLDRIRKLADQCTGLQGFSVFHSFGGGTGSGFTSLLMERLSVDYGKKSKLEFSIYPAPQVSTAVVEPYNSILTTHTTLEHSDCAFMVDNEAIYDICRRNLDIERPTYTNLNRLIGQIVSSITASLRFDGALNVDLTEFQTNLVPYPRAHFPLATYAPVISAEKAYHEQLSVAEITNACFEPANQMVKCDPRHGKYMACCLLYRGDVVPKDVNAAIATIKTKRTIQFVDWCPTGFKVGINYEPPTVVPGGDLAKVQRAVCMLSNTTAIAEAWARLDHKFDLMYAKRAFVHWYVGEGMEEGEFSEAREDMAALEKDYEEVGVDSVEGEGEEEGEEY

Question: For `COc1ccc(/C=C2\Oc3cc(OC)c(OC)c(OC)c3C2=O)cc1F`, which IC50 (K562 [1]) is on record?
Answer: > 50 µM

Question: What about the IC50 (Tubulin alpha chain) of the same compound?
Answer: > 50 µM

Question: How did the IC50 (K562 [1]) turn out when `COc1ccc(-c2cc(=O)c3cc(OC)c(OC)c(OC)c3o2)cc1` was run?
Answer: 0.83 µM

Question: Which results are given for `COc1cc2c(c(OC)c1OC)O/C(=C\c1ccc(O)c(O)c1)C2=O`?
Answer: IC50 (K562 [1]): 9.7 µM; Activity (K562 [2]): 45; Activity (K562 [3]): 39; Activity (K562 [4]): 16; IC50 (Tubulin alpha chain): > 50 µM

Question: For `COc1ccc(-c2cc(=O)c3cc(OC)c(OC)c(OC)c3o2)cc1O`, which IC50 (K562 [1]) is on record?
Answer: 0.04 µM

Question: What about the Activity (K562 [2]) of the same compound?
Answer: 52

Question: And the Activity (K562 [3])?
Answer: 38

Question: What about the Activity (K562 [4]) of the same compound?
Answer: 11

Question: What about the IC50 (Tubulin alpha chain) of the same compound?
Answer: 25 µM

Question: What about the IC50 (Tubulin) of the same compound?
Answer: 40 µM

Question: For `COc1ccc(-c2cc(=O)c3c(OC)c(OC)c(OC)cc3o2)cc1`, which IC50 (K562 [1]) is on record?
Answer: 42 µM

Question: `COc1ccc(/C=C2\Oc3cc(OC)c(OC)c(OC)c3C2=O)cc1` was tested. Which IC50 (K562 [1]) did it give?
Answer: > 50 µM

Question: How did the IC50 (K562 [1]) turn out when `COc1cc2c(c(OC)c1OC)O/C(=C\c1cc(F)c(OC)c(F)c1)C2=O` was run?
Answer: 0.15 µM

Question: How did the IC50 (K562 [1]) turn out when `COc1cc2c(c(OC)c1OC)C(=O)/C(=C/c1cc(F)c(OC)c(F)c1)O2` was run?
Answer: > 50 µM

Question: Which IC50 (K562 [1]) does the source give for `COc1cc2c(c(OC)c1OC)C(=O)/C(=C/c1ccc(O)c(O)c1)O2` here?
Answer: 12 µM

Question: What about the Activity (K562 [2]) of the same compound?
Answer: 57

Question: What about the Activity (K562 [3]) of the same compound?
Answer: 25

Question: What about the Activity (K562 [4]) of the same compound?
Answer: 18

Question: What about the IC50 (Tubulin alpha chain) of the same compound?
Answer: > 50 µM

Question: What does the source list for `COc1ccc(/C=C2\Oc3c(cc(OC)c(OC)c3OC)C2=O)cc1O`?
Answer: IC50 (K562 [1]): 0.05 µM; Activity (K562 [2]): 17; Activity (K562 [3]): 69; Activity (K562 [4]): 14; IC50 (Tubulin alpha chain): 22 µM; IC50 (Tubulin): 60 µM

Question: `COc1ccc(-c2cc(=O)c3c(OC)c(OC)c(OC)cc3o2)cc1O` was tested. Which IC50 (K562 [1]) did it give?
Answer: 22 µM

Question: What about the IC50 (Tubulin alpha chain) of the same compound?
Answer: > 50 µM

Question: `COc1ccc(/C=C2\Oc3cc(OC)c(OC)c(OC)c3C2=O)cc1O` was tested. Which IC50 (K562 [1]) did it give?
Answer: 18 µM

Question: What about the IC50 (Tubulin alpha chain) of the same compound?
Answer: > 50 µM

Question: What does the source list for `COc1ccc(-c2cc(=O)c3c(OC)c(OC)c(OC)cc3o2)cc1F`?
Answer: IC50 (K562 [1]): > 50 µM; IC50 (Tubulin alpha chain): > 50 µM

Question: With `COc1ccc(/C=C2\Oc3c(cc(OC)c(OC)c3OC)C2=O)cc1` as the compound, how does the IC50 (K562 [1]) read?
Answer: 0.15 µM

Question: Which results are given for `COc1ccc(/C=C2\Oc3c(cc(OC)c(OC)c3OC)C2=O)cc1F`?
Answer: IC50 (K562 [1]): 0.11 µM; Activity (K562 [2]): 12; Activity (K562 [3]): 77; Activity (K562 [4]): 11; IC50 (Tubulin alpha chain): > 50 µM

Question: With `COc1ccc(/C=C(\C)C(=O)c2cc(OC)c(OC)c(OC)c2)cc1O` as the compound, how does the IC50 (K562 [1]) read?
Answer: 0.0002 µM

Question: And the Activity (K562 [2])?
Answer: 10

Question: And the Activity (K562 [3])?
Answer: 83

Question: What about the Activity (K562 [4]) of the same compound?
Answer: 7

Question: What about the IC50 (Tubulin alpha chain) of the same compound?
Answer: 0.5 µM

Question: Which IC50 (K562 [1]) does the source give for `COc1ccc(-c2cc(=O)c3cc(OC)c(OC)c(OC)c3o2)cc1F` here?
Answer: 0.59 µM

Question: And the IC50 (Tubulin alpha chain)?
Answer: > 50 µM
